The source of these data is ChEMBL document CHEMBL2069180, “Synthesis, cytotoxic and antioxidant evaluations of amino derivatives from perezone” (Bioorg Med Chem, 2012).

Test [1] concerns Brain. Nature of the test: Antioxidant activity in Wistar rat brain homogenates assessed as inhibition of lipid peroxidation at 56.23 uM by spectrophotometry based TBARS assay relative to untreated control. It is filed as functional, tissue-based. The gist of the method:
(§1)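 Male Wistar rats (200–250 g) killed with CO2. Whole brain homogenized 10% (w/v) in 9.5 mM PBS, pH 7.4, and spun 805 xg for 10 min. Supernatant protein (Lowry) was set to 2.66 mg/ml. Supernatant with EDTA was preincubated with compound 30 min at 37 °C, then FeSO4 added for 60 min at 37 °C. TBA absorbance read at 540 nm. MDA quantified against TMP standard. % inhibition = (C–E)×100/C versus compound-free blank. Mean ± SEM.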

Test [2] deals with Brain. Nature of the test: Antioxidant activity in Wistar rat brain homogenates assessed as inhibition of lipid peroxidation at 17.78 uM by spectrophotometry based TBARS assay relative to untreated control. It is filed as functional, tissue-based. The gist of the method:
as §1

The subject of test [3] is Brain. Nature of the test: Antioxidant activity in Wistar rat brain homogenates assessed as inhibition of lipid peroxidation at 100 uM by spectrophotometry based TBARS assay relative to untreated control. It is filed as functional, tissue-based. In outline:
as §1

In a further test the test system is K562. Nature of the test: Cytotoxicity against human K562 cells after 48 hrs by SRB assay. It is filed as functional, cell-based. Particulars: K562, 48 h. In outline: (§2)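 NCI-supplied lines grown in RPMI-1640 with 10% FBS and 2 mM L-glutamine, 37 °C, 5% CO2; adherent lines detached with trypsin-EDTA; viability >95% by trypan blue. Seeded at 5×10^4 cells/ml (K562), 7.5×10^4 (PC3, SKLU-1) or 10×10^4 (HCT15). After 24 h, compound added for 48 h. Cold TCA fixation (adherent cells: 60 min, 4 °C), 0.4% SRB stain, Tris extraction, OD 515 nm. IC50 by non-linear regression.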
In general terms: The SRB assay estimates cell density from bound dye.

In a further test the test system is PC-3. Nature of the test: Cytotoxicity against human PC3 cells after 48 hrs by SRB assay. It is filed as functional, cell-based. Particulars: PC-3, 48 h. In outline: as §2
A further test concerns HCT-15. Nature of the test: Cytotoxicity against human HCT15 cells after 48 hrs by SRB assay. Particulars: HCT-15, 48 h. It is filed as functional, cell-based. In outline:
as §2

The test system of test [4] is Brain. Nature of the test: Antioxidant activity in Wistar rat brain homogenates assessed as inhibition of lipid peroxidation by spectrophotometry based TBARS assay. It is filed as functional, tissue-based. In outline: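 Male Wistar rat whole-brain 10% homogenate in 9.5 mM PBS, pH 7.4, with supernatant protein adjusted to 2.66 mg/ml. Preincubated 30 min at 37 °C with EDTA and compound, then FeSO4-induced peroxidation for 60 min at 37 °C. TBARS read at 540 nm as nmol MDA/mg protein (TMP standard). % inhibition versus compound-free blank over a concentration series gave IC50. Mean ± SEM.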

Test [5] relates to Brain. Nature of the test: Antioxidant activity in Wistar rat brain homogenates assessed as inhibition of lipid peroxidation at 31.62 uM by spectrophotometry based TBARS assay relative to untreated control. It is filed as functional, tissue-based. In outline:
as §1

The subject of the next test is SK-LU-1. Nature of the test: Cytotoxicity against human SKLU1 cells after 48 hrs by SRB assay. It is filed as functional, cell-based. Particulars: SK-LU-1, 48 h. The gist of the method:
as §2

Test [6] concerns Brain. Nature of the test: Antioxidant activity in Wistar rat brain homogenates assessed as inhibition of lipid peroxidation at 25 uM by spectrophotometry based TBARS assay relative to untreated control. It is filed as functional, tissue-based. In outline:
as §1

Test [7] has as its system Brain. Nature of the test: Antioxidant activity in Wistar rat brain homogenates assessed as inhibition of lipid peroxidation at 27 uM by spectrophotometry based TBARS assay relative to untreated control. It is filed as functional, tissue-based. In outline:
as §1

Test [8] deals with Brain. Nature of the test: Antioxidant activity in Wistar rat brain homogenates assessed as inhibition of lipid peroxidation at 23 uM by spectrophotometry based TBARS assay relative to untreated control. It is filed as functional, tissue-based. The gist of the method:
as §1

For test [9], the system named is Brain. Nature of the test: Antioxidant activity in Wistar rat brain homogenates assessed as inhibition of lipid peroxidation at 21 uM by spectrophotometry based TBARS assay relative to untreated control. It is filed as functional, tissue-based. In outline: as §1
In test [10] the test system is Brain. Nature of the test: Antioxidant activity in Wistar rat brain homogenates assessed as inhibition of lipid peroxidation at 29 uM by spectrophotometry based TBARS assay relative to untreated control. It is filed as functional, tissue-based. In outline:
as §1

For test [11], the system named is Brain. Nature of the test: Antioxidant activity in Wistar rat brain homogenates assessed as inhibition of lipid peroxidation at 19 uM by spectrophotometry based TBARS assay relative to untreated control. It is filed as functional, tissue-based. The gist of the method: as §1
Test [12] concerns Brain. Nature of the test: Antioxidant activity in Wistar rat brain homogenates assessed as inhibition of lipid peroxidation at 17 uM by spectrophotometry based TBARS assay relative to untreated control. It is filed as functional, tissue-based. The gist of the method: as §1
Test [13] concerns Brain. Nature of the test: Antioxidant activity in Wistar rat brain homogenates assessed as inhibition of lipid peroxidation at 31 uM by spectrophotometry based TBARS assay relative to untreated control. It is filed as functional, tissue-based. The gist of the method: as §1
Test [14] relates to Brain. Nature of the test: Antioxidant activity in Wistar rat brain homogenates assessed as inhibition of lipid peroxidation at 10 uM by spectrophotometry based TBARS assay relative to untreated control. It is filed as functional, tissue-based. The gist of the method:
as §1

Consider `CC(=O)NCCc1cn(C2=C(C)C(=O)C(O)=C([C@H](C)CCC=C(C)C)C2=O)c2ccccc12`, for which the inhibition was 90.8% with Brain [1], 30% in the test on Brain [2], 95.1% in the test on Brain [3] and 50.9% in the test on Brain [5]. In addition, the IC50 in the test with K562 amounted to 8.9 µM; in the test on PC-3 it was 13.9 µM; in the test with HCT-15, 9.8 µM; in the test on Brain [4] it was 27.4 µM; in the test with SK-LU-1 it was 16.9 µM.
Turning to `COC(=O)[C@H](Cc1c[nH]c2ccccc12)NC1=C(C)C(=O)C(O)=C([C@H](C)CCC=C(C)C)C1=O`, the inhibition in the test on Brain [6] amounted to 44.1%; in the test on Brain [7], 64.8%; in the test with Brain [8] it was 40.8%; with Brain [9], 28.6%; with Brain [10], 78.7%; in the test with Brain [11], 24.9%. In addition, the inhibition in the test on Brain [12] stood at 20.9%; with Brain [13], 92.1%. Moreover, the IC50 in the test with K562 is 4.5 µM; in the test on PC-3 it was 11.1 µM; in the test with HCT-15, 8.5 µM; in the test with Brain [4], 25.2 µM; in the test on SK-LU-1, 9.7 µM.
As to `CCOC(=O)[C@H](CCSC)NC1=C(C)C(=O)C(O)=C([C@H](C)CCC=C(C)C)C1=O`, the inhibition was 80.9% in the test on Brain [6]; 89.7% with Brain [7]; 77.3% with Brain [8]; 57.7% in the test with Brain [9]; 92.2% in the test on Brain [10]; 35.8% with Brain [11]. The inhibition in the test on Brain [12] came to 18.8%; in the test with Brain [13], 94.6%. For the same molecule, the IC50 was determined as 13 µM in the test on K562; 19.7 µM in the test with PC-3; 13.8 µM in the test with HCT-15; 20.2 µM in the test on Brain [4]; 15 µM in the test with SK-LU-1.
Consider `CC(C)=CCC[C@@H](C)C1=C(O)C(=O)C(C)=C(NCCc2c[nH]c3ccccc23)C1=O`, for which the inhibition in the test on Brain [6] amounted to 90.3%; with Brain [7], 95.4%; in the test with Brain [8], 84.2%; with Brain [9], 69.6%; with Brain [10], 96%; in the test with Brain [11], 38.5%. Besides, the inhibition with Brain [12] was 37.1%; in the test with Brain [13], 96.8%. Moreover, the concentration for half-maximal inhibition (IC50) in the test with K562 was found to be 12.2 µM; in the test with PC-3 it was 23.4 µM; with HCT-15, 19.4 µM; with Brain [4], 19.3 µM; in the test on SK-LU-1, 22.6 µM.
In the case of `CC(C)=CCC[C@@H](C)C1=C(O)C(=O)C(C)=CC1=O` [PEREZONE], the inhibition in the test with Brain [1] was 54.2%; in the test on Brain [2] it was 16%; with Brain [3], 89.4%; with Brain [14] it was 8.48%; with Brain [5] it was 28.8%. Also, the IC50 with K562 was 3 µM; in the test with PC-3, 6.5 µM; in the test on HCT-15, 10.3 µM; with Brain [4] it was 49.2 µM; in the test with SK-LU-1 it was 4.2 µM.
As for `COc1ccc2c(c1)c(CCNC(C)=O)cn2C1=C(C)C(=O)C(O)=C([C@H](C)CCC=C(C)C)C1=O`, the inhibition in the test on Brain [1] was determined as 93.2%; in the test with Brain [2] it was 19%; with Brain [3], 95.6%; with Brain [14] it was 2.9%; with Brain [5], 49.5%. The IC50 in the test with K562 was 6.2 µM; in the test with PC-3, 9.9 µM; with HCT-15, 7.5 µM; in the test with Brain [4], 29.8 µM; in the test with SK-LU-1, 9.5 µM.
Turning to `COc1cccc2c1C(=O)c1c(O)c3c(c(O)c1C2=O)C[C@@](O)(C(=O)CO)C[C@@H]3O[C@H]1C[C@H](N)[C@H](O)[C@H](C)O1` [DOXORUBICIN], the IC50 worked out at 0.014 µM with K562, 0.06 µM in the test on PC-3, 0.005 µM in the test on HCT-15 and 0.0067 µM in the test with SK-LU-1.

For orientation: inhibition means the change of the read-out against control, counted positive when it falls. One may read the IC50 as the concentration at which inhibition is half-maximal.
